Experimental data: ChEMBL document CHEMBL5620421, “2,6-Disubstituted 7-(naphthalen-2-ylmethyl)-7H-purines as a new class of potent antitubercular agents inhibiting DprE1” (Eur J Med Chem, 2023)
≈ marks a conversion by molar mass, not a printed value. Calls of active or inactive are those of the source. The rule behind the calls is not given here.

Key:
[1] = system: Staphylococcus epidermidis; test: Antibacterial activity against Staphylococcus epidermidis C1936 assessed as inhibition of bacterial growth incubated for 24 to 48 hrs by microdilution broth method; assay type: functional, organism-based; details: time 24-48 hrs
In short: (§1)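 Clinical isolates kept at –70 °C and subcultured twice on Mueller-Hinton agar, using the second subculture. Broth microdilution in Mueller-Hinton broth at pH 7.4 with two-fold serial compound dilutions and DMSO ≤1% final. Inoculum was 10 μL of a 1.5 × 10⁸ CFU/mL suspension. Incubated at 36 °C ± 1 °C and read at 24 h and 48 h. MIC taken as 95% growth inhibition.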

[2] = system: Escherichia coli; test: Antibacterial activity against Escherichia coli A1235 assessed as inhibition of bacterial growth incubated for 24 to 48 hrs by microdilution broth method; assay type: functional, organism-based; details: time 24-48 hrs; in short: as §1
[3] = system: Pseudomonas aeruginosa; test: Antibacterial activity against multidrug-resistant Pseudomonas aeruginosa A1245 assessed as inhibition of bacterial growth incubated for 24 to 48 hrs by microdilution broth method; assay type: functional, organism-based; details: time 24-48 hrs
In short: (§2)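 Clinical isolates, stored at −70 °C, were passaged twice on Mueller-Hinton agar. Broth microdilution in Mueller-Hinton broth, pH 7.4, with twofold serial dilutions. DMSO was at most 1% final. Inoculum 1.5 × 10⁸ CFU/mL suspension. MIC is 95% growth inhibition, read after 24 and 48 h at 36 °C.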

[4] = system: Mycobacterium kansasii; test: Antitubercular activity against Mycobacterium kansasii CNCTC My 235/80 assessed as inhibition of bacterial growth measured after 21 days of incubation by Sulas semisynthetic medium based assay; assay type: functional; details: CNCTC My 235/80, 504 h, time 21 day
In short: (§3)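 Micromethod in Sula's semisynthetic medium. MIC is the lowest concentration inhibiting >99% of the mycobacterial population. Isoniazid was the standard.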

[5] = system: Klebsiella pneumoniae; test: Antibacterial activity against ESBL positive Klebsiella pneumoniae C1914 assessed as inhibition of bacterial growth incubated for 24 to 48 hrs by microdilution broth method; assay type: functional, organism-based; details: time 24-48 hrs; in short: as §1
[6] = system: Mycobacterium avium; test: Antitubercular activity against Mycobacterium avium CNCTC My 330/88 assessed as inhibition of bacterial growth measured after 21 days of incubation by Sulas semisynthetic medium based assay; assay type: functional; details: CNCTC My 330/88, 504 h, time 21 day
In short: (§4)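 M. avium was tested by the micromethod in Sula's semisynthetic medium. Compounds in DMSO at 1000 to 0.5 μmol/L. Incubation at 37 °C, read at 14 and 21 days. MIC is the lowest concentration giving >99% growth inhibition.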

[7] = system: Enterococcus faecium; test: Antibacterial activity against vancomycin-resistant Enterococcus faecium assessed as inhibition of bacterial growth incubated for 24 to 48 hrs by microdilution broth method; assay type: functional, organism-based; details: time 24-48 hrs; in short: as §2
[8] = system: Staphylococcus aureus; test: Antibacterial activity against methicilin-resistant Staphylococcus aureus C1923 assessed as inhibition of bacterial growth incubated for 24 to 48 hrs by microdilution broth method; assay type: functional, organism-based; details: time 24-48 hrs; in short: as §2
[9] = system: Mycobacterium tuberculosis; test: Antitubercular activity against Mycobacterium tuberculosis CNCTC My 331/88 (H37Rv) assessed as inhibition of bacterial growth measured after 21 days of incubation by Sulas semisynthetic medium based assay; assay type: functional; details: 504 h, time 21 day
In short: (§5)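 Micromethod MIC in Sula's semisynthetic medium. MIC is the lowest concentration inhibiting >99% of the mycobacterial population. Isoniazid was the standard drug.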

[10] = system: Mycobacterium avium; test: Antitubercular activity against Mycobacterium avium CNCTC My 330/88 assessed as inhibition of bacterial growth measured after 14 days of incubation by Sulas semisynthetic medium based assay; assay type: functional; details: CNCTC My 330/88, 336 h, time 14 day; in short: as §4
[11] = system: Mycobacterium kansasii; test: Antitubercular activity against Mycobacterium kansasii CNCTC My 235/80 assessed as inhibition of bacterial growth measured after 7 days of incubation by Sulas semisynthetic medium based assay; assay type: functional; details: CNCTC My 235/80, 168 h, time 7 day; in short: as §3
[12] = system: Mycobacterium kansasii; test: Antitubercular activity against Mycobacterium kansasii CNCTC My 235/80 assessed as inhibition of bacterial growth measured after 14 days of incubation by Sulas semisynthetic medium based assay; assay type: functional; details: CNCTC My 235/80, 336 h, time 14 day; in short: as §3
[13] = system: Mycobacterium tuberculosis; test: Antitubercular activity against Mycobacterium tuberculosis CNCTC My 331/88 (H37Rv) assessed as inhibition of bacterial growth measured after 14 days of incubation by Sulas semisynthetic medium based assay; assay type: functional; details: 336 h, time 14 day; in short: as §5
[14] = system: HepG2; test: Cytotoxicity against human HepG2 cells incubated for 24 hrs by MTT assay; assay type: functional, cell-based; details: HepG2, 24 h
In short: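 HepG2 cells in DMEM with 10% FBS, seeded at 15 × 10³ cells/well and attached overnight. Exposed for 24 h to serial dilutions prepared from DMSO stocks, final DMSO ≤1%. Then given fresh medium with 0.5 mg/mL MTT for 1 h at 37 °C. Formazan dissolved in DMSO and read at 570 nm. IC50 from 4-parameter nonlinear regression; three independent experiments in triplicate, mean ± SD.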

[15] = system: Staphylococcus aureus; test: Antibacterial activity against Staphylococcus aureus C1947 assessed as inhibition of bacterial growth incubated for 24 to 48 hrs by microdilution broth method; assay type: functional, organism-based; details: time 24-48 hrs; in short: as §1
[16] = Selectivity index, ratio of IC50 for cytotoxicity against human HepG2 cells by MTT assay to MIC99 for antitubercular activity against Mycobacterium tuberculosis CNCTC My 331/88 (H37Rv) assessed as inhibition of bacterial growth measured after 14 days of incubation; assay type: functional; details: time 14 day
In short: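 HepG2 cells, 15 × 10³/well, were attached overnight and exposed 24 h to serial dilutions (DMSO ≤1%). Read by MTT at 0.5 mg/mL for 1 h and 570 nm. IC50 from 4-parameter regression, three independent experiments in triplicate. SI is HepG2 IC50 divided by H37Rv MIC99.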

[17] = system: Klebsiella pneumoniae; test: Antibacterial activity against ESBL negative Klebsiella pneumoniae C1950 assessed as inhibition of bacterial growth incubated for 24 to 48 hrs by microdilution broth method; assay type: functional, organism-based; details: time 24-48 hrs; in short: as §1

| SMILES | Activity [1] | Activity [2] | Activity [3] | MIC99 [4] | Activity [5] | MIC99 [6] | Activity [7] | Activity [8] | MIC99 [9] | MIC99 [10] | MIC99 [11] | MIC99 [12] | MIC99 [13] | IC50 [14] | Activity [15] | Selectivity Index [16] | Activity [17] |
| --- | --- | --- | --- | --- | --- | --- | --- | --- | --- | --- | --- | --- | --- | --- | --- | --- | --- |
| O=c1[nH]c(N2CCOCC2)nc2ncn(Cc3ccc(Cl)c(Cl)c3)c12 | inactive | inactive | inactive | > 500 µM | inactive | > 500 µM | inactive | inactive | 32 µM (≈ 12.2 µg/mL) | > 500 µM | > 500 µM | > 500 µM | 16 µM (≈ 6.08 µg/mL) | > 125 µM | inactive | >7.8 | inactive |
| CCN(CC)c1nc2ncn(Cc3ccc4ccccc4c3)c2c(=O)[nH]1 | inactive | inactive | inactive | > 500 µM | inactive | > 500 µM | inactive | inactive | > 500 µM | > 500 µM | > 500 µM | > 500 µM | > 500 µM | – | inactive | – | inactive |
| c1ccc2cc(Cn3cnc4nc(N5CCOCC5)nc(NC5CCCCC5)c43)ccc2c1 | inactive | inactive | inactive | 250 µM (≈ 111 µg/mL) | inactive | > 500 µM | inactive | inactive | 64 µM (≈ 28.3 µg/mL) | > 500 µM | 64 µM (≈ 28.3 µg/mL) | 125 µM (≈ 55.3 µg/mL) | 32 µM (≈ 14.2 µg/mL) | 18.9 µM | inactive | 0.59 | inactive |
| CCCCNc1nc(N2CCOCC2)nc2ncn(Cc3ccc4ccccc4c3)c12 | inactive | inactive | inactive | 8 µM (≈ 3.33 µg/mL) | inactive | 125 µM (≈ 52.1 µg/mL) | inactive | inactive | 4 µM (≈ 1.67 µg/mL) | 64 µM (≈ 26.7 µg/mL) | 8 µM (≈ 3.33 µg/mL) | 8 µM (≈ 3.33 µg/mL) | 4 µM (≈ 1.67 µg/mL) | 30.8 µM | inactive | 7.7 | inactive |
| CCNc1nc(N2CCOCC2)nc2ncn(Cc3ccc4ccccc4n3)c12 | inactive | inactive | inactive | 64 µM (≈ 24.9 µg/mL) | inactive | > 250 µM | inactive | inactive | 8 µM (≈ 3.12 µg/mL) | > 250 µM | 64 µM (≈ 24.9 µg/mL) | 64 µM (≈ 24.9 µg/mL) | 4 µM (≈ 1.56 µg/mL) | 96.4 µM | inactive | 24.08 | inactive |
| CC(C)c1ccc(Cn2cnc3nc(N4CCOCC4)[nH]c(=O)c32)cc1 | inactive | inactive | inactive | > 500 µM | inactive | > 500 µM | inactive | inactive | 32 µM (≈ 11.3 µg/mL) | > 500 µM | > 500 µM | > 500 µM | 16 µM (≈ 5.65 µg/mL) | > 125 µM | inactive | >7.8 | inactive |
| O=c1[nH]c(N2CCOCC2)nc2c1ncn2Cc1ccccc1 | – | – | – | > 500 µM | – | > 500 µM | – | – | > 500 µM | > 500 µM | > 500 µM | > 500 µM | > 500 µM | – | – | – | – |
| O=c1[nH]c(N2CCOCC2)nc2ccn(Cc3ccc4ccccc4c3)c12 | – | – | – | > 500 µM | – | > 500 µM | – | – | > 500 µM | > 500 µM | > 500 µM | > 500 µM | > 500 µM | – | – | – | – |
| O=c1[nH]c(N2CCCC2)nc2ncn(Cc3ccc4ccccc4c3)c12 | – | – | – | > 500 µM | – | > 500 µM | – | – | 16 µM (≈ 5.53 µg/mL) | > 500 µM | > 500 µM | > 500 µM | 8 µM (≈ 2.76 µg/mL) | – | – | – | – |
| O=c1[nH]c(N2CC3(COC3)C2)nc2ncn(Cc3ccc4ccccc4c3)c12 | – | – | – | > 500 µM | – | > 500 µM | – | – | > 500 µM | > 500 µM | > 500 µM | > 500 µM | > 500 µM | – | – | – | – |
| Oc1nc(N2CCOCC2)nc2ncn(Cc3ccccc3)c12 | – | – | – | > 500 µM | – | > 500 µM | – | – | > 500 µM | > 500 µM | > 500 µM | > 500 µM | > 500 µM | – | – | – | – |
